Measurements from ChEMBL document CHEMBL1147731, “Potent 7-hydroxy-1,2,3,4-tetrahydroisoquinoline-3-carboxylic acid-based macrocyclic inhibitors of hepatitis C virus NS3 protease” (J Med Chem, 2006).
Numbered stars: 1 amine (or outer) side, 2 acyl side, 3 side chain; on linkers, the order of the positions; unused ones are H or OH. Bridge positions count the residues as written; N and C are the ends. Square brackets hold non-standard residues; d marks the D form. Peptide text beside a SMILES is read from it. * marks the point of attachment. Tic(7-O(CH2)6CO) = O=C([C@@H]1Cc2ccc(OCCCCCCC(=O)[*:3])cc2CN1[*:1])[*:2]; X1 = CCCC(N[*:1])C(=O)C(=O)[*:2]; Chg = N[C@H](C(=O)O)C1CCCCC1; Phg = N[C@H](C(=O)O)c1ccccc1; OtBu = CC(C)(C)O*

Columns and labels:
NS3 = NS3 (Hepatitis C virus, UniProt A3EZJ3); experiment: Inhibition of HCV NS3 protease; parameters: species or system Hepacivirus hominis
Outline: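 Continuous spectrophotometric assay with NS4A-tethered single-chain NS3 serine protease, following cleavage of chromogenic ester substrates. Inhibition constants (Ki*) were determined. Compounds were tested as a mixture of two P1 diastereomers because pure P1 isomers racemized extensively under the assay conditions.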

[1] = Oral bioavailability in rat; assay type: ADME, organism-based; details: in vivo
[2] = AUC in rat administered sc; assay type: ADME, organism-based; details: plasma
[3] = AUC in rat administered po; assay type: ADME, organism-based; details: plasma

NS3, sequence (A3EZJ3 whole entry): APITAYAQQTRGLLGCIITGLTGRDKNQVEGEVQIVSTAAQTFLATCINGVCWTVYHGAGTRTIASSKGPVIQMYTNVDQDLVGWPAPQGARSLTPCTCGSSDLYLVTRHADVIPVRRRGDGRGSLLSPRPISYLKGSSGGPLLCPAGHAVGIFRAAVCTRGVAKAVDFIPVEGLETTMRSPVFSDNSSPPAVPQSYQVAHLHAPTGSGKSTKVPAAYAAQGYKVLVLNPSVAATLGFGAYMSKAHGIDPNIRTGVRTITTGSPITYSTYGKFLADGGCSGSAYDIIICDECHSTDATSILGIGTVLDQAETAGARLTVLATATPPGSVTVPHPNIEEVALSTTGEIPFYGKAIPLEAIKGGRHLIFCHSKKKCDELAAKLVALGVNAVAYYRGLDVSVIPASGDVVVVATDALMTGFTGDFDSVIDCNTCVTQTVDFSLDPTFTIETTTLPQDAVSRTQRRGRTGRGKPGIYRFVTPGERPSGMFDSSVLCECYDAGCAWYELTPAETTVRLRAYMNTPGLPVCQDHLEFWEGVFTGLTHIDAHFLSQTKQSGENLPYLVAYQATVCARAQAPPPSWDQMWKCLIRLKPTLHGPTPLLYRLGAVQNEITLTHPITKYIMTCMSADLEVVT

Compound: CCCC(NC(=O)[C@@H]1Cc2ccc3cc2CN1C(=O)[C@H](C1CCCCC1)NC(=O)CCCCCCO3)C(=O)C(=O)NCC(=O)NCc1ccccc1 (stereo not given in full)
- Ki (NS3): 2000 nM

Compound: CCCC(NC(=O)[C@@H]1Cc2ccc3cc2CN1C(=O)[C@H](C1CCCCC1)NC(=O)CCCCCCO3)C(=O)C(=O)NCC(=O)OCc1ccccc1 (stereo not given in full)
- Ki (NS3): 1700 nM

Compound: CCCC(NC(=O)[C@@H]1Cc2ccc3cc2CN1C(=O)[C@H](C1CCCCC1)NC(=O)CCCCCCO3)C(=O)C(N)=O (stereo not given in full)
- Ki (NS3): 2100 nM

Compound: CCCC(NC(=O)[C@@H]1Cc2ccc3cc2CN1C(=O)[C@H](C1CCCCC1)NC(=O)CCCCCCO3)C(=O)C(=O)NCC(=O)O (stereo not given in full)
- Ki (NS3): 3000 nM

Compound: CCCC(NC(=O)[C@@H]1Cc2ccc3cc2CN1C(=O)[C@H](C1CCCCC1)NC(=O)CCCCCCO3)C(=O)C(=O)NCC(=O)N[C@H](C(=O)N(C)C)c1ccccc1 (stereo not given in full) ([Chg][Tic(7-O(CH2)6CO)][X1]G[Phg]-NMe2; lactam N-2)
- bioavailability [1]: < 10%
- AUC [2]: 5.5 µM·h
- AUC [3]: 0.27 µM·h
- Ki (NS3): 21 nM

Compound: CCCC(NC(=O)[C@@H]1Cc2ccc3cc2CN1C(=O)[C@H](C1CCCCC1)NC(=O)CCCCCCO3)C(=O)C(=O)NCC(=O)N[C@H](C(=O)O)c1ccccc1 (stereo not given in full) ([Chg][Tic(7-O(CH2)6CO)][X1]G[Phg]-OH; lactam N-2)
- Ki (NS3): 15 nM

Compound: CCCC(NC(=O)[C@@H]1Cc2ccc3cc2CN1C(=O)[C@H](C1CCCCC1)NC(=O)CCCCCCO3)C(=O)C(=O)NCC(=O)N[C@H](C(=O)OC(C)(C)C)c1ccccc1 (stereo not given in full) ([Chg][Tic(7-O(CH2)6CO)][X1]G[Phg]-OtBu; lactam N-2)
- Ki (NS3): 260 nM
